HSP90 refold inh – blocks HSP90-mediated luciferase refolding in reticulocyte lysate; Rabbit reticulocyte lysate, luciferase refolding luminescence, 3 h; 0.91% of 290,000 active; AID 1789; inhibition, % at 5.6 µM;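 active means inhibition above the screen-wide mean plus 3 SD, computed separately per campaign, cut at about 16% in these data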;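 further: inhibitors lower the luminescence because luciferase stays unfolded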
Lipid droplet – hepatic lipid droplet formation modulation. inhibition, % at 6.5 µM. AML12 mouse hepatocytes, oleate lipid droplets, BODIPY imaging. 0.4% of 240,000 active;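 active means lipid droplet intensity inhibited by at least 50%, with more than 500 cells counted; inconclusive means wells with under 300 cells, treated as cytotoxic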
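System: AML12 hepatocytes (mouse). Probe or stimulus: oleic acid at 100 µM to induce lipid droplet formation. Times: overnight treatment with compound plus oleate. Detection: Image-based BODIPY and DAPI two-channel analysis. Evaluation: percent inhibition of filter-corrected integrated lipid droplet intensity per well.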
HSF-1 act – increases HSF-1 driven luciferase reporter signal. 1.7% of 300,000 active. NIH3T3-HGL HSF-1 luciferase reporter, MG132, 8 h; 100% = twice DMSO control signal. activation, % at 9 µM;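 active means mean replicate activation of at least 50% with a set share of replicates each reaching 50%; inconclusive means only one of those two conditions met; inactive means mean below 50% and too few replicates reaching it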
HSF1 inhib – HSF1 inhibition. NIH3T3-HGL HSE-luciferase, MG132-induced, luminescence 8 h; stronger effect = lower value. activity change, negative = inhibition, % at 7.5 µM (by protocol). 0.77% of 300,000 active. AID 2098;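 active means more than half of replicate wells show activity change below -50%, luminescence cut by over half; inconclusive means some wells, but at most half, below -50%; inactive means no replicate well below -50%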;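 further: luciferase reports HSF-1 transcriptional activity via heat shock element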
HCV NS3 hel inh – inhibitors of Hepatitis C virus NS3 helicase. 0.56% of 290,000 active. inhibition, % at 10.9 µM. NS3 helicase DNA unwinding, Cy5 molecular beacon fluorescence;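 active means inhibition above the mean of all tested compounds plus 3 SD, set per campaign, cut at about 35% in these data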
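assay system = NS3 helicase fragment of HCV | buffer or medium = MOPS pH 6.5, MgCl2, DTT, Tween20, BSA | timing = 60 min unwinding reaction at 25 °C after ATP addition | signal = Cy5 beacon fluorescence read at start and 1 h | read-out basis = % inhibition of unwinding | control set = low DMSO, high thioflavine S at 110 µM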
Numbers stand for hits; - = inactive; ? = inconclusive; . = no result given. This is a sample that favours compounds with a hit; in the whole collection about 3.8% have one here.

SMILES	HSP90 refold inh	Lipid droplet	HSF-1 act	HSF1 inhib	HCV NS3 hel inh
Cc1ccc(NC(=O)c2cccc(NC(=O)/C=C/c3ccco3)c2)cc1C	-	-	73	-	-
NC[C@@]12CCCC1C1CCC2C1 (stereo partly drawn)	-	.	-	-	-
NC(=O)Cc1ccc(C(=O)c2ccc(Cl)cc2)s1	-	-	-	-64	-
COc1ccc2occ(C(=O)c3ccc(N)cc3)c2c1	-	-	-	-	-
CN(C)c1nnnn1-c1ccc(Oc2ncc(C(F)(F)F)cc2Cl)cc1	-	-	-	-	-
O=C(O)c1ccc(NC(=O)c2ccccc2NC(=O)c2ccccc2Cl)cc1	-	-	-	-	-
COc1ccc(N2CCN(S(=O)(=O)c3ccc4c(c3)NC(=O)C(C)S4)CC2)cc1 (stereo not drawn)	-	-	-	-	-
Cc1ccsc1/C=N/Nc1nc2ccccc2s1	-	-	66.1	-	-
CCNC(=O)N1CCC(n2nccc2NC(=O)CCOc2ccccc2)CC1	-	-	-	-	-
O=c1[nH]cnc2cc(-c3ccc(Br)cc3)sc12	-	-	-	-	-
COc1ccccc1NC(=O)CN1CCN(CC(=O)Nc2ccc(C)c(F)c2)CC1	-	-	-	-	-
CCOC(=O)CSC1=C(C#N)C(c2ccccc2C)C2=C(CCCC2=O)N1 (stereo not drawn)	-	-	-	-85	-
COc1ccc(-c2nc3ccccc3s2)cc1	18	-	.	.	-
Oc1ccc(Cl)cc1C=Nc1ccccc1Br	-	-	-	-	-
O=C(Oc1ccc2c(c1)OCO2)c1ccc(F)cc1Cl	-	.	63	-	-
COCc1cc(CN2CCN(CCCc3ccccc3)C(CCO)C2)ccc1OC (stereo not drawn)	-	-	-	-	-
Cc1ccc(OCCNC(=O)/C=C/c2ccco2)cc1C	-	-	-	-	-
O=C(COC(=O)c1ccc(S(=O)(=O)NCc2ccco2)cc1)Nc1ccccc1OC(F)F	-	-	102.6	-	-
Cc1cc(=O)[nH]c(NCc2ccccc2)n1	16	-	-	-	-
O=C(O)C(CC1CCCCC1)N1CCS(=O)(=O)CC1 (stereo not drawn)	-	-	-	-	-
O=C(NCc1ccccc1)NC(=O)c1ccccc1F	-	-	-	-	-
COCCNC(=O)Cn1ccc2cc(S(=O)(=O)N3CCCCCC3)ccc21	-	-	-	-	-
O=c1ccc2ccc(Oc3ccc([N+](=O)[O-])cc3[N+](=O)[O-])cc2o1	-	-	68.2	-	-
Oc1ccc(-c2csc(-c3ccccc3)n2)cc1O	-	.	155.2	-	-
CC(C)(C)OC(=O)N[C@@H](Cc1ccccc1)c1nnc(S(=O)(=O)Cc2cccc(F)c2)o1	-	.	-	-	-
SMILES	HSP90 refold inh	Lipid droplet	HSF-1 act	HSF1 inhib	HCV NS3 hel inh
N#C/C(=C\c1ccc[nH]1)C(=O)Nc1ccccc1F	-	-	.	.	-
O=C1c2ccccc2-c2onc3ccc(N4CCCC4)c1c23	-	-	93	-	-
O=C(O)c1ccc(COc2ccc(CO)cc2Cl)cc1	-	-	-	-	-
Cc1ccc(/C=N/NC(=O)c2ccc3c(c2)OCCO3)s1	-	-	-	-	-
COc1ccc(N(CC(=O)NC2CCCCC2)C(=O)CNC(=O)c2ccco2)cc1	-	-	-	-	-
O=S(=O)(c1ccc2[nH]ccc2c1)N1CCCCCC1	-	-	-	-	-
CC(=O)Nc1ccc(S(=O)(=O)Nc2nc3ccccc3nc2N2CCc3ccccc3C2)cc1	-	?	-	-	-
CN(Cc1nccn1C)C(=O)c1ccc(OC2CCN(CCc3ccccc3)CC2)cc1	-	-	-	-	-
NC(=O)C1CCN(C(=O)c2ccc3nc(-c4ccccc4)c(-c4ccccc4)nc3c2)CC1	-	-	-	-	-
CN(CCc1ccccc1)C(=O)c1cc(COc2cccc(C(F)(F)F)c2)on1	-	-	186	-	-
COC(=O)c1sccc1NC(=O)Nc1ccccc1F	-	-	58	-	-
CCCCn1c(SCc2c(C)noc2C)nc2cc(S(N)(=O)=O)ccc21	-	.	52	-	-
CCCCOc1ccc(N=Cc2ccc[nH]2)cc1	-	-	-	-68	-
O=C(O)/C=C/C(=O)Nc1ccc(Oc2ccccc2)cc1	-	-	-	-54	-
Cc1cc(NC(=S)N(Cc2ccc(Br)cc2)Cc2ccc(C(=O)O)cc2)ccc1Cl	-	-	58	-	-
COc1ccc(CCNC(=O)CSc2ccc(-c3ccco3)nn2)cc1	-	-	-	-68.5	-
Cc1ccccc1NC(=O)c1[nH]cnc1C(=O)NN	-	-	-	-	-
NC(=O)c1c(NC(=O)c2ccccc2)sc2c1CCc1ccccc1-2	-	-	73.8	-	-
COc1ccccc1CCC(=O)OCC(=O)Nc1cccc(S(=O)(=O)N2CCOCC2)c1	.	.	-	-63	.
COC(=O)c1ccc(N=c2sc(C(=O)OC)cc(=O)n2C)cc1	-	-	.	.	-
Cc1ccc(NC(=O)CN(C)C2CCCCC2)cc1Cl	-	-	-	-82	-
COc1cc([N+](=O)[O-])c2ncsc2c1	-	-	-	-	-
O=c1c(=Nc2ccccc2O)c(=O)c2ccccc12	-	-	55	-	-
CCOc1cc(C(=O)N/N=C/C(Br)=C/c2ccccc2)cc(OCC)c1OCC	-	?	87	-	-
CC(COc1ccc(C(C)C)cc1)NC(=O)c1ccc(Br)o1 (stereo not drawn)	-	-	-	-	-
SMILES	HSP90 refold inh	Lipid droplet	HSF-1 act	HSF1 inhib	HCV NS3 hel inh
CCCc1cc(C(=O)Nc2nccs2)cs1	-	-	86	-	-
Nc1nc(SCC(=O)Nc2ccc([N+](=O)[O-])cc2Br)n[nH]1	-	-	58	-	-
CCOc1ccc(-c2nc(CSCC(=O)NC3CC3)c(C)o2)cc1	-	-	-	-84	-
CC(C)Oc1ccc(CN=C(N)N=C(N)N)cc1Cl	-	-	55	-	-
O=C(O)c1ccc(N=Cc2c(O)ccc3ccccc23)cc1	-	-	-	-	-
CCCCN(C(=O)CCCSc1nc2ccccc2[nH]1)c1c(N)n(Cc2ccccc2)c(=O)[nH]c1=O	-	-	-	-	-
CC(=O)Nc1ccc(NC2CCCCC2NS(=O)(=O)c2ccccc2)cc1 (stereo not drawn)	-	-	-	-	-
COc1ccc(CCNC(=O)c2ccc(SC)cc2OC)cc1	-	-	-	-	-
CN1C(=O)Cc2cc(S(=O)(=O)Nc3ccc(Cl)cc3)ccc21	-	-	-	-	-
COC(=O)c1cccc(NC(=O)c2ccc3c(c2)C(=O)N(CC2CCCO2)C3=O)c1 (stereo not drawn)	-	-	-	-	-
CC(/C=C/c1ccco1)=N/NC(=O)c1ccccc1Cl	-	.	?	-	-
Cc1ccc(C(=O)NCCn2ccc3ccccc32)cc1[N+](=O)[O-]	-	-	-	-	-
COC(=O)c1ccc(OC(=O)CCN2C(=O)C3CCCCC3C2=O)cc1 (stereo not drawn)	-	-	61	-	-
